Here are results for 7 compounds from article PMC8148065 (Acta Pharmaceutica Sinica. B, 2020).

Series [1] has as its target T1, HMGCR (Homo sapiens, UniProt P04035).
T1 sequence (P04035 1-888): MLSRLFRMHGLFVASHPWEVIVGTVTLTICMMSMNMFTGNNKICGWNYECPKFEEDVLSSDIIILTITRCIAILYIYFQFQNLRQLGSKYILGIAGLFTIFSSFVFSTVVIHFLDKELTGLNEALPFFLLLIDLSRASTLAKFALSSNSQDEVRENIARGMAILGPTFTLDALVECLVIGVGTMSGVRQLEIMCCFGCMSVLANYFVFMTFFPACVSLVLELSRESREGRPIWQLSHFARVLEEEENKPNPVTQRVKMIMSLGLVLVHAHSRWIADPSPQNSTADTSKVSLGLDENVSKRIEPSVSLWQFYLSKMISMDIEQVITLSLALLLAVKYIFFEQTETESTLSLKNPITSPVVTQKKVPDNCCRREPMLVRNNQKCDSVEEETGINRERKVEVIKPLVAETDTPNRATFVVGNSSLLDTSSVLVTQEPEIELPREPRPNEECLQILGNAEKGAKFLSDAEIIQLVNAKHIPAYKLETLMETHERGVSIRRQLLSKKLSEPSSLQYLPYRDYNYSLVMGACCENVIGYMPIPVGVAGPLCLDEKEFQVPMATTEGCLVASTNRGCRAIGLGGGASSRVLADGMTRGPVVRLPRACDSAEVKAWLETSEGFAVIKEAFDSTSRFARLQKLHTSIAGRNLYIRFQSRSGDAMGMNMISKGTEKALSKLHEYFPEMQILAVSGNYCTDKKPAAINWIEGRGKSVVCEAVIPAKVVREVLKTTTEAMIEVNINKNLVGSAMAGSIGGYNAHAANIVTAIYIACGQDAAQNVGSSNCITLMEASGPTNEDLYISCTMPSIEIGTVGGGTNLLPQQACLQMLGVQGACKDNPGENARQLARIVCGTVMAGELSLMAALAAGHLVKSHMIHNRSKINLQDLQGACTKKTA
Kind of series: Western blot of HMGCR level in HepG2 cells. Type of series: cell-based. Background: In western blotting, separated proteins are transferred to a membrane and probed.

Series [2] in a line: In vitro metabolic stability in mouse liver microsomes. Type of series: in vitro ADME. Particulars: for half-life at 1 μmol/L: pH 7.4. An outline of the steps:
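Mouse liver microsomes (0.5 mg/mL) were incubated with the test compound (1 μmol/L) and an NADPH regeneration system in phosphate buffer (1.0 mmol/L EDTA), pH 7.4. The reaction was started with NADPH and quenched at 5, 15, 30 and 45 min with acetonitrile plus internal standard. Samples were centrifuged, diluted in water and quantified by LC–MS/MS. t1/2 and CLint are means of duplicates.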

In series [3] the target is T2, HMGCR (Mus musculus, UniProt Q01237).
T2 sequence (Q01237 1-887): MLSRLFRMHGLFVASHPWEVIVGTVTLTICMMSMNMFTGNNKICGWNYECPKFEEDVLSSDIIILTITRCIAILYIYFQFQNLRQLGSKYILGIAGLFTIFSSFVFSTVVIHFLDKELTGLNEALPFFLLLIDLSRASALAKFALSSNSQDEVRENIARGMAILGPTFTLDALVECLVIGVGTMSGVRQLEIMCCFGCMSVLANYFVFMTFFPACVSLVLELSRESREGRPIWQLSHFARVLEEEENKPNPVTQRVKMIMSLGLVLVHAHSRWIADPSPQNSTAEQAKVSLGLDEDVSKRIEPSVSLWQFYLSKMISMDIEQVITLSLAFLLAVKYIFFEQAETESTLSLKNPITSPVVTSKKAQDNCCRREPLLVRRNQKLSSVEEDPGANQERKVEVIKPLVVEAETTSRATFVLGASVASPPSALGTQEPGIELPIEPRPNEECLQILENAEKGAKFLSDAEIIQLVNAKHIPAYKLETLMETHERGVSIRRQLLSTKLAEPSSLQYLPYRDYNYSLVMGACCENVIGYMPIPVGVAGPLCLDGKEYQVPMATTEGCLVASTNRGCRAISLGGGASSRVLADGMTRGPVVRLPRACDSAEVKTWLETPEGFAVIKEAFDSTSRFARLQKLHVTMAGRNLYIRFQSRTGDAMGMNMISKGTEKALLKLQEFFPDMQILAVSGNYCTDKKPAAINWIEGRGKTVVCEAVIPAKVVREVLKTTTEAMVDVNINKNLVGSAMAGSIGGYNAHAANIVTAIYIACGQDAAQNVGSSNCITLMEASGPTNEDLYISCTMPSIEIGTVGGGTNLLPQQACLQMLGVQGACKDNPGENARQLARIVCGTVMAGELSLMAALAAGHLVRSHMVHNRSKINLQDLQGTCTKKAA
In words: Hepatic HMGCR level by Western blot in MFD-fed mice. It counts as in vivo, C57BL/6 mice. The settings on record: 20 mg/kg p.o. once daily 5 weeks, 16 h after final gavage.

The conditions of series [4]: previously reported in mice ref 53; cited from earlier work.
Series [5] has as its target T3, recombinant HMGCR protein (Homo sapiens, UniProt P04035).
T3 sequence (P04035 426-888 limits assumed): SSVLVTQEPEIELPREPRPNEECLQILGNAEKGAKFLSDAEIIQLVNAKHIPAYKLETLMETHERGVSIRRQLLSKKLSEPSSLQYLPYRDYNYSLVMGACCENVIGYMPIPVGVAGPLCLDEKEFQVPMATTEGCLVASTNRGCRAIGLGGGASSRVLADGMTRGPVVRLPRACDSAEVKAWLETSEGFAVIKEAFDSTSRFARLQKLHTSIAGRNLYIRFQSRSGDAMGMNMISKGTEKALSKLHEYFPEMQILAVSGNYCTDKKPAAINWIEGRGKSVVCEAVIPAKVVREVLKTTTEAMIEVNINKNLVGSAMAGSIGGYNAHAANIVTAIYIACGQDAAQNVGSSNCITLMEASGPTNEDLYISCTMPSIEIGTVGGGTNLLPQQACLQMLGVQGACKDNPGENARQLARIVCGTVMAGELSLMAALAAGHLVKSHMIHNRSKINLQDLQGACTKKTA
Kind of series: HMG-CoA reductase activity assay. Type of series: biochemical.

Series [6] is described as follows: Chemical stability in saline. Type of series: physicochemical. Particulars: pH 7.4, 37 °C, 24 h.
For series [7], the system named is MFD-induced hypercholesterolemia. Kind of series: MFD-induced mouse model of hypercholesterolemia. Type of series: in vivo, C57BL/6 mice. Particulars: MFD mice. Put shortly:
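Male C57BL/6 mice (20–24 g) were fed medium-fat diet (12% fat, 0.5% sodium cholate, 1.25% cholesterol) with 3 weeks' induction. Survival, body weight and food intake were logged weekly. Sixteen hours post-dose, retro-orbital serum TC, LDL-C and TG were measured on an automated analyser (one-way ANOVA, mean ± SD).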

The structures appear in SMILES notation. “Also recorded” adds a separate entry of the source.

By half-life is commonly meant the time in which the quantity being followed falls by half. A lower half-life goes with fast loss. A word on the Tmax: it is the time from dosing to the highest level. With `CC[C@H](C)C(=O)O[C@H]1C[C@@H](C)C=C2C=C[C@H](C)[C@H](CC[C@@H]3C[C@@H](O)CC(=O)O3)[C@H]21` [Lovastatin, lovastatin, reference compound], the “Effect on HMGCR expression” value in series [1] (HepG2 cells, range of concentrations (0.1, 1, 3, 10 μmol/L), 16 h) is listed as “remarkably upregulated HMGCR in a dose-dependent manner”. The “CLint” value in series [2] (mouse liver microsomes, mean of duplicate) was 7516 mL/min/kg. This compound also returned a half-life at 1 μmol/L in series [2] (mouse, liver microsomes) of 0.73 min. Moreover, the “Hepatic HMGCR level” value in series [3] is “retained high HMGCR level”. Further, in series [4], the Tmax is 120 min.

For `CC[C@H](C)C(=O)O[C@H]1C[C@@H](C)C=C2C=C[C@H](C)[C@H](CC[C@@H](O)C[C@@H](O)CC(=O)O)[C@H]21` [lovastatin acid], the Tmax in series [4] is 90 min.

The IC50 is the midpoint of a concentration-inhibition curve. As to `C[C@H]1C=C2C=C[C@H](C)[C@H](CC[C@@H]3C[C@@H](O)CC(=O)O3)[C@H]2[C@@H](OC(=O)NCCOCCOCCNc2cccc3c2C(=O)N(C2CCC(=O)NC2=O)C3=O)C1` (stereo partly drawn) [Compound 16b, (1S,3R,7S,8S,8aR)-8-(2-((2R,4R)-4-Hydroxy-6-oxotetrahydro-2H-pyran-2-yl)ethyl)-3,7-dimethyl-1,2,3,7,8,8a-hexahydronaphthalen-1-yl (2-(2-(2-((2-(2,6-dioxopiperidin-3-yl)-1,3-dioxoisoindolin-4-yl)amino)ethoxy)ethoxy)ethyl)carbamate], in series [5], the IC50 came out at 1880 nM. The “Chemical stability (decomposition)” value in series [6] is recorded as “over half decomposition”.

As a reminder, the Dmax is the largest share of the target that was removed. Usually CLint scaled stands for the rate of metabolic loss divided by the concentration. As for `Cc1ncsc1-c1ccc(CNC(=O)[C@@H]2C[C@@H](O)CN2C(=O)[C@@H](NC(=O)CCCCCCCCCCNC(=O)O[C@H]2C[C@@H](C)C=C3C=C[C@H](C)[C@H](CC[C@@H]4C[C@@H](O)CC(=O)O4)[C@H]32)C(C)(C)C)cc1` [Compound 21b, (1S,3R,7S,8S,8aR)-8-(2-((2R,4R)-4-Hydroxy-6-oxotetrahydro-2H-pyran-2-yl)ethyl)-3,7-dimethyl-1,2,3,7,8,8a-hexahydronaphthalen-1-yl (11-(((S)-1-((2S,4R)-4-hydroxy-2-((4-(4-methylthiazol-5-yl)benzyl)carbamoyl)pyrrolidin-1-yl)-3,3-dimethyl-1-oxobutan-2-yl)amino)-11-oxoundecyl)carbamate], the IC50 in series [5] stood at 1320 nM. Further, in series [1] (HepG2, read-out: maximum degradation (Dmax)), the Dmax at 1 µM turned out to be 56%. Besides, the half-life at 1 μmol/L in series [2] (mouse, liver microsomes) came to 4.18 min. Besides, the CLint scaled at 1 μmol/L in series [2] (mouse, liver microsomes, pH 7.4, CLint (mL/min/kg), mouse liver microsomes, mean of duplicate) was determined as 416 mL/min/kg. Besides, the “Serum total cholesterol (TC), LDL-C and triglyceride (TG)” value in series [7] (20 mg/kg p.o. once daily, 5 weeks) was “moderate decrease”. Besides, in series [7] (60 mg/kg p.o. once daily, 5 weeks), the “Serum TC and cholesteryl esters” value is on record as “significantly reduced to lower levels”. Moreover, the “Hepatic TC and TG” value in series [7] (20 or 60 mg/kg p.o. once daily, 5 weeks) was “reduced hepatic TC and TG in a dose-dependent manner”. For the same compound, in series [7] (oral once a day for 5 weeks), the “Tolerability (body weight and food intake)” value was “well tolerated; also recorded: no apparent change of body weight and food intake”. Besides, the “Steatosis and lipid deposition in liver sections (H&E, oil red O)” value in series [7] (p.o. once daily, 5 weeks) was “ameliorated MFD-induced steatosis and lipid deposition”. The “Hepatic HMGCR level” value in series [3] was “robust HMGCR degradation”.

Consider `C[C@H]1C=C2C=C[C@H](C)[C@H](CC[C@@H]3C[C@@H](O)CC(=O)O3)[C@H]2[C@@H](OC(=O)NCCCNc2cccc3c2C(=O)N(C2CCC(=O)NC2=O)C3=O)C1` (stereo partly drawn) [Compound 16c, (1S,3R,7S,8S,8aR)-8-(2-((2R,4R)-4-Hydroxy-6-oxotetrahydro-2H-pyran-2-yl)ethyl)-3,7-dimethyl-1,2,3,7,8,8a-hexahydronaphthalen-1-yl (3-((2-(2,6-dioxopiperidin-3-yl)-1,3-dioxoisoindolin-4-yl)amino)propyl)carbamate], for which the IC50 in series [5] came out at 2490 nM.

Turning to `Cc1ncsc1-c1ccc(CNC(=O)[C@@H]2C[C@@H](O)CN2C(=O)[C@@H](NC(=O)CCCCCCCNC(=O)O[C@H]2C[C@@H](C)C=C3C=C[C@H](C)[C@H](CC[C@@H]4C[C@@H](O)CC(=O)O4)[C@H]32)C(C)(C)C)cc1` [Compound 21a, (1S,3R,7S,8S,8aR)-8-(2-((2R,4R)-4-Hydroxy-6-oxotetrahydro-2H-pyran-2-yl)ethyl)-3,7-dimethyl-1,2,3,7,8,8a-hexahydronaphthalen-1-yl (8-(((S)-1-((2S,4R)-4-hydroxy-2-((4-(4-methylthiazol-5-yl)benzyl)carbamoyl)pyrrolidin-1-yl)-3,3-dimethyl-1-oxobutan-2-yl)amino)-8-oxooctyl)carbamate], the IC50 in series [5] was 1560 nM.

`C[C@H]1C=C2C=C[C@H](C)[C@H](CC[C@@H]3C[C@@H](O)CC(=O)O3)[C@H]2[C@@H](OC(=O)NCCCOCCOCCOCCCNc2cccc3c2C(=O)N(C2CCC(=O)NC2=O)C3=O)C1` (stereo partly drawn) [Compound 16a, (1S,3R,7S,8S,8aR)-8-(2-((2R,4R)-4-Hydroxy-6-oxotetrahydro-2H-pyran-2-yl)ethyl)-3,7-dimethyl-1,2,3,7,8,8a-hexahydronaphthalen-1-yl (3-(2-(2-(3-((2-(2,6-dioxopiperidin-3-yl)-1,3-dioxoisoindolin-4-yl)amino)propoxy)ethoxy)ethoxy)propyl)carbamate]: the IC50 in series [5] worked out at 1250 nM.
